Measurements of several laboratories.
Compare with care: the assays were run in different laboratories.
Target: Tyrosine-protein kinase FRK (FRK, Homo sapiens, UniProt P42685)

C[C@@H](c1ccc(-n2cnc3c(N)ncnc32)cc1)N1CCc2nn(C)c(Cc3ccccc3)c2C1=O — remaining binding (binding; competition with immobilised ligand; 0.1 µM): 91%
N[C@@H]1CCN(c2nccc(-c3cnn4ncccc34)n2)C1 — remaining binding (binding; 1 µM): 97%
c1cncc(-c2cccc(Nc3nccc(NC4CCCCC4)n3)c2)c1 — remaining binding (binding; competition with immobilised ligand; 10 µM): 53%
F[C@@H]1CCN(c2nccc(-c3cnn4ncccc34)n2)C1 — remaining binding (binding; 1 µM): 88%
FC(F)(F)Oc1cccc(-c2cnc3ccc(-c4ccncc4)nn23)c1 — remaining binding (cell-free assay; competition with immobilised ligand; 5 µM): 59%
CN(C)c1nccc(-c2cnn3ncccc23)n1 — remaining binding (binding; competition with immobilised ligand; 1 µM): 100%
CO[C@@H](C)c1c(Nc2ccc([C@H](N(C)C(=O)C3CCS(=O)(=O)CC3)C(F)(F)F)cc2)cnc2cc(Cl)nn12 — remaining binding (cell-free assay; competition with immobilised ligand; 1 µM): 80%
CNC(=O)[C@@H]1CC[C@@H](n2c(-c3ccc4cnccc4c3)nc3ccc(C(=O)NCc4cccc(C(N)=O)c4)cc32)C1 — remaining binding (binding; competition with immobilised ligand; 1 µM): 100%
Cc1cnn2ncc(-c3ccnc(N(C)C)n3)c2c1 — remaining binding (binding; competition with immobilised ligand; 1 µM): 100%
CCCOc1ccc([C@H]2[C@H](C(=O)O)[C@@H](c3ccc4c(c3)OCO4)CN2CC(=O)Nc2c(CC)cccc2CC)cc1 — remaining binding (cell-free assay; competition with immobilised ligand; 1 µM): 100%
C[C@H]1CCN(c2nccc(-c3cnn4ncccc34)n2)C1 — remaining binding (binding; 1 µM): 100%
O=C(c1ccc(Nc2ncc(Cl)c(-c3cc4ccccc4s3)n2)cc1)N1CCC(N2CCCC2)CC1 — remaining binding (binding; competition with immobilised ligand; 1 µM): 90%
Nc1cnc(N2CCc3cc(S(=O)(=O)Nc4c(F)cc(Cl)cc4F)cc(N4CCCC4=O)c32)nc1 — remaining binding (cell-free assay; competition with immobilised ligand; 1 µM): 62%
Cc1cnc(Nc2ccc(C(=O)N3CCC(N4CCCC4)CC3)cc2)nc1-c1cc2ccccc2s1 — remaining binding (binding; competition with immobilised ligand; 1 µM): 76%
O=C(Nc1cnc(Oc2ccc(F)cc2)nc1)N1CCc2ncccc2[C@@H]1c1ccc(F)cc1 — remaining binding (cell-free assay; competition with immobilised ligand; 1 µM): 98%
O=C(NCCCN1CCOCC1)c1ccc(Nc2ncc(Cl)c(-c3ccc(Cl)s3)n2)cc1 — remaining binding (binding; competition with immobilised ligand; 1 µM): 100%
O=C(Nc1ccc(Oc2ccc(F)cc2)cc1)N1CCc2ncccc2[C@H]1c1ccc(F)cc1 — remaining binding (cell-free assay; competition with immobilised ligand; 1 µM): 93%
C=CC(=O)N1CCC(C(=O)NCC(=O)N2CCN(c3nc(-c4cnc(N)nc4C(F)F)nc(N4CCOCC4)n3)CC2)CC1 — remaining binding (binding; competition with immobilised ligand; 1 µM): 100%
COc1ccnn2ncc(-c3ccnc(N(C)C)n3)c12 — remaining binding (binding; 1 µM): 92%
O=C(NCC1CCOCC1)c1n[nH]cc1NC(=O)c1c(F)cccc1F — remaining binding (binding; competition with immobilised ligand; 1 µM): 100%
c1cnn2ncc(-c3ccnc(N4CCC45COC5)n3)c2c1 — remaining binding (binding; 1 µM): 82%
C[C@@H](c1cccc(C#N)c1)n1cc(Cl)cc(C(N)=O)c1=N — remaining binding (cell-free assay; competition with immobilised ligand; 1 µM): 100%
